Laboratory results: ChEMBL document CHEMBL4270599, “Synthesis of a 3'-C-ethynyl-β-d-ribofuranose purine nucleoside library: Discovery of C7-deazapurine analogs as potent antiproliferative nucleosides” (Eur J Med Chem, 2018)

What was measured:
[1] = tested on: SK-MEL-2; test: Growth inhibition of human SK-MEL-2 cells assessed as cell growth at 10^-8 M incubated for 48 hrs by sulforhodamine B assay relative to control; format: functional; conditions: SK-MEL-2, 48 h, read-out: Activity
[2] = tested on: T47D; test: Growth inhibition of human T47D cells assessed as cell growth at 10^-8 M incubated for 48 hrs by sulforhodamine B assay relative to control; format: functional; conditions: read-out: Activity
[3] = tested on: OVCAR-3; test: Growth inhibition of human OVCAR3 cells assessed as cell growth at 10^-7 M incubated for 48 hrs by sulforhodamine B assay relative to control; format: functional; conditions: OVCAR-3, 48 h, read-out: Activity
[4] = tested on: NCI-H226; test: Growth inhibition of human NCI-H226 cells assessed as cell growth at 10^-7 M incubated for 48 hrs by sulforhodamine B assay relative to control; format: functional; conditions: NCI-H226, 48 h, read-out: Activity
[5] = tested on: HeLa; test: Antiproliferative activity against human HeLa cells after 72 hrs by Coulter counter method; format: functional, cell-based
Procedure, shortened: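 Cell count assay in 96-well microtiter plates; (5–7.5) × 10⁴ tumor cells per well plus test compound. Cells proliferated at 37 °C in humidified CO₂-controlled atmosphere, 48 h for murine leukemia L1210, 72 h for human lymphocytic CEM and cervix carcinoma HeLa. Counted by Coulter counter; IC₅₀ is the concentration that inhibits proliferation by 50%.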

[6] = tested on: RPMI-8226; test: Cytotoxicity against human RPMI8226 cells after 48 hrs by SRB assay; format: functional; conditions: RPMI-8226, 48 h; for GI50: read-out: GI50; for CC50: read-out: LC50 (the source's name); for TGI: read-out: TGI
[7] = tested on: 786-0; test: Growth inhibition of human 786-0 cells assessed as cell growth at 10^-6 M incubated for 48 hrs by sulforhodamine B assay relative to control; format: functional; conditions: 786-0, 48 h, read-out: Activity
[8] = tested on: NCI-H322M; test: Growth inhibition of human NCI-H322M cells assessed as cell growth at 10^-7 M incubated for 48 hrs by sulforhodamine B assay relative to control; format: functional; conditions: read-out: Activity
[9] = tested on: NCI-H322M; test: Growth inhibition of human NCI-H322M cells assessed as cell growth at 10^-8 M incubated for 48 hrs by sulforhodamine B assay relative to control; format: functional; conditions: read-out: Activity
[10] = tested on: DU-145; test: Growth inhibition of human DU145 cells assessed as cell growth at 10^-8 M incubated for 48 hrs by sulforhodamine B assay relative to control; format: functional; conditions: DU-145, 48 h, read-out: Activity
[11] = tested on: TK-10; test: Growth inhibition of human TK10 cells assessed as cell growth at 10^-8 M incubated for 48 hrs by sulforhodamine B assay relative to control; format: functional; conditions: TK-10, 48 h, read-out: Activity
[12] = tested on: SNB-19; test: Cytotoxicity against human SNB19 cells after 48 hrs by SRB assay; format: functional; conditions: SNB-19, 48 h; for GI50: read-out: GI50
[13] = tested on: SW-620; test: Cytotoxicity against human SW620 cells after 48 hrs by SRB assay; format: functional; conditions: SW-620, 48 h; for GI50: read-out: GI50
[14] = tested on: KM12; test: Growth inhibition of human KM12 cells assessed as cell growth at 10^-5 M incubated for 48 hrs by sulforhodamine B assay relative to control; format: functional; conditions: KM12, 48 h, read-out: Activity
[15] = tested on: OVCAR-4; test: Growth inhibition of human OVCAR4 cells assessed as cell growth at 10^-6 M incubated for 48 hrs by sulforhodamine B assay relative to control; format: functional; conditions: OVCAR-4, 48 h, read-out: Activity
[16] = tested on: NCI-H226; test: Cytotoxicity against human NCI-H226 cells after 48 hrs by SRB assay; format: functional; conditions: NCI-H226, 48 h; for GI50: read-out: GI50; for TGI: read-out: TGI
[17] = tested on: PC-3; test: Growth inhibition of human PC3 cells assessed as cell growth at 10^-6 M incubated for 48 hrs by sulforhodamine B assay relative to control; format: functional; conditions: PC-3, 48 h, read-out: Activity
[18] = tested on: MDA-MB-435; test: Growth inhibition of human MDA-MB-435 cells assessed as cell growth at 10^-8 M incubated for 48 hrs by sulforhodamine B assay relative to control; format: functional; conditions: MDA-MB-435, 48 h, read-out: Activity
[19] = tested on: SN12C; test: Growth inhibition of human SN12C cells assessed as cell growth at 10^-8 M incubated for 48 hrs by sulforhodamine B assay relative to control; format: functional; conditions: read-out: Activity
[20] = tested on: MDA-MB-468; test: Growth inhibition of human MDA-MB-468 cells assessed as cell growth at 10^-8 M incubated for 48 hrs by sulforhodamine B assay relative to control; format: functional; conditions: MDA-MB-468, 48 h, read-out: Activity
[21] = tested on: OVCAR-3; test: Growth inhibition of human OVCAR3 cells assessed as cell growth at 10^-6 M incubated for 48 hrs by sulforhodamine B assay relative to control; format: functional; conditions: OVCAR-3, 48 h, read-out: Activity
[22] = tested on: CCRF-CEM; test: Growth inhibition of human CCRF-CEM cells assessed as cell growth at 10^-8 M incubated for 48 hrs by sulforhodamine B assay relative to control; format: functional; conditions: read-out: Activity
[23] = tested on: CCRF-CEM; test: Growth inhibition of human CCRF-CEM cells assessed as cell growth at 10^-5 M incubated for 48 hrs by sulforhodamine B assay relative to control; format: functional; conditions: read-out: Activity
[24] = Antiproliferative activity against HELF cells after 4 days by Coulter counter method; format: cell-based; conditions: Homo sapiens, 96 h
[25] = tested on: SF-295; test: Growth inhibition of human SF295 cells assessed as cell growth at 10^-8 M incubated for 48 hrs by sulforhodamine B assay relative to control; format: functional; conditions: SF-295, 48 h, read-out: Activity
[26] = tested on: OVCAR-8; test: Growth inhibition of human OVCAR8 cells assessed as cell growth at 10^-6 M incubated for 48 hrs by sulforhodamine B assay relative to control; format: functional; conditions: OVCAR-8, 48 h, read-out: Activity
[27] = tested on: Hs-578T; test: Growth inhibition of human Hs 578T cells assessed as cell growth at 10^-5 M incubated for 48 hrs by sulforhodamine B assay relative to control; format: functional; conditions: read-out: Activity
[28] = tested on: SN12C; test: Growth inhibition of human SN12C cells assessed as cell growth at 10^-5 M incubated for 48 hrs by sulforhodamine B assay relative to control; format: functional; conditions: read-out: Activity
[29] = tested on: M14; test: Growth inhibition of human M14 cells assessed as cell growth at 10^-6 M incubated for 48 hrs by sulforhodamine B assay relative to control; format: functional; conditions: M14, 48 h, read-out: Activity
[30] = read-out: pLC50 (the source's name) (converted)
[31] = read-out: LC50 (the source's name)

| SMILES | growth at 0.01 µM [1] [%] | growth at 0.01 µM [2] [%] | growth at 0.1 µM [3] [%] | growth at 0.1 µM [4] [%] | IC50 [5] [µM] | GI50 [6] [µM] | CC50 [6] [µM] | TGI [6] [µM] | growth at 0.1 µM [8] [%] | growth at 0.01 µM [9] [%] | growth at 0.01 µM [10] [%] | growth at 0.01 µM [11] [%] | GI50 [12] [µM] | TGI ([12]; read-out: TGI) [µM] | GI50 [13] [µM] | TGI ([13]; read-out: TGI) [µM] | growth at 10 µM [14] [%] | growth at 1 µM [15] [%] | GI50 [16] [µM] | TGI [16] [µM] | other results |
| --- | --- | --- | --- | --- | --- | --- | --- | --- | --- | --- | --- | --- | --- | --- | --- | --- | --- | --- | --- | --- | --- |
| C#C[C@@]1(O)[C@@H](CO)O[C@@H](n2cc(Cl)c3c(N)ncnc32)[C@@H]1O | 86 to 95 | 71 to 84 | 74 to 77 | 102 to 108 | 0.051 | 0.144 to 0.159 | > 100 | 0.521 to 0.708 | 67 to 80 | 93 to 100 | 96 to 100 | 96 to 105 | 0.021 to 0.204 | 0.294 | 0.0513 to 0.098 | > 100 | 5 to 9 | 5 to 13 | 0.308 to 0.837 | 0.901 to 100 | growth at 1 µM [7]: 9 to 11%; CC50 [12, 30]: > 100 µM; TGI ([12]; read-out: pTGI (converted)): 0.295 µM; CC50 [13, 30]: > 100 µM; CC50 [16, 31]: > 100 µM; growth at 1 µM [17]: 9 to 11%; growth at 0.01 µM [18]: 88 to 89%; growth at 0.01 µM [19]: 85 to 90%; growth at 0.01 µM [20]: 97 to 103%; growth at 1 µM [21]: 5 to 7%; growth at 0.01 µM [22]: 96 to 97%; growth at 10 µM [23]: 2 to 4%; IC50 [24]: 0.0092 µM; growth at 0.01 µM [25]: 82 to 92% |
| C#C[C@@]1(O)[C@@H](CO)O[C@@H](n2cc(Br)c3c(N)ncnc32)[C@@H]1O | 96 to 106 | 64 to 81 | 62 to 72 | 81 to 98 | 0.093 | 0.0673 to 0.242 | > 100 | 0.733 to 0.934 | 73 to 76 | 91 to 95 | 98 to 100 | 100 to 106 | 0.0174 to 0.211 | 0.777 to 100 | 0.0312 to 0.076 | > 100 | 7 to 12 | 19 to 29 | 0.373 to 4.42 | 6.37 to 100 | growth at 1 µM [26]: 1 to 4%; CC50 [12, 31]: > 100 µM; growth at 10 µM [27]: 3 to 9%; CC50 [13, 31]: > 100 µM; TGI ([13]; read-out: pTGI (converted)): > 100 µM; CC50 [16, 30]: > 100 µM; growth at 1 µM [17]: 8 to 12%; growth at 10 µM [28]: 1 to 3%; growth at 0.01 µM [18]: 89 to 92%; growth at 0.01 µM [19]: 76 to 96%; growth at 0.01 µM [20]: 88 to 99%; growth at 1 µM [21]: 15 to 17%; growth at 0.01 µM [22]: 96 to 100%; growth at 10 µM [23]: 3 to 5%; IC50 [24]: 0.017 µM; growth at 1 µM [29]: 20 to 24%; growth at 0.01 µM [25]: 90 to 96% |
